ChEMBL document CHEMBL4033785, “Increased Potency and Selectivity for Group III Metabotropic Glutamate Receptor Agonists Binding at Dual sites” (J Med Chem, 2018)
pEC50: −log10 of the molar value.

Tests used:
[1] = target: T1, Metabotropic glutamate receptor 8 (Homo sapiens, UniProt O00222); assay: Agonist activity at mGlu8 (unknown origin) expressed in HEK293 cells coexpressing chimeric Gq/i protein assessed as increase in intracellular calcium accumulation by Fluo-4 AM dye based fluorescence assay; assay type: functional, cell-based
T1 sequence (O00222 whole entry): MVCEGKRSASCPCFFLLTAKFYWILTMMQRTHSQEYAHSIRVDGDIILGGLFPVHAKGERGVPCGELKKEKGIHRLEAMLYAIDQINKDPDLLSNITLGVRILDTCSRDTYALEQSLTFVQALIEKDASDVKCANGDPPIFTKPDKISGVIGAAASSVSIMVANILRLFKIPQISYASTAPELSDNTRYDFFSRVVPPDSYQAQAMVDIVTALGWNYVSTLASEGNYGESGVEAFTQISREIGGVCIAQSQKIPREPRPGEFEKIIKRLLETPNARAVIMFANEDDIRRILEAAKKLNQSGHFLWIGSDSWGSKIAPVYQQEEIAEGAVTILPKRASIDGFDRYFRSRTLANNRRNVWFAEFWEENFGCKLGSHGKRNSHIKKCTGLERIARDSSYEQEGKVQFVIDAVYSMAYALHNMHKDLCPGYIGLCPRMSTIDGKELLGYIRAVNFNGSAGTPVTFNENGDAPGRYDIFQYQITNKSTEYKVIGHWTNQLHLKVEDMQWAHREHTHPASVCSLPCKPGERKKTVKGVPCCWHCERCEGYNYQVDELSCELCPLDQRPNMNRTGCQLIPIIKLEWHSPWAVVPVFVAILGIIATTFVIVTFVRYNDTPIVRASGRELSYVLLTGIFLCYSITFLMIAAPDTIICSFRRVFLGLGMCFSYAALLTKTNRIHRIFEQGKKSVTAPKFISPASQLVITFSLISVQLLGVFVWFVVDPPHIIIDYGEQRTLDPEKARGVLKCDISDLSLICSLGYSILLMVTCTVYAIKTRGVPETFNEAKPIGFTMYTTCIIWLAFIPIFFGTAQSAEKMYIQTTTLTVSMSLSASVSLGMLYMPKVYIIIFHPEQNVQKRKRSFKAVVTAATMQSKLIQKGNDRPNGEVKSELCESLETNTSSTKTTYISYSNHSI

Homo sapiens [2] = species on record: Homo sapiens; assay: (§1) Selectivity ratio of EC50 for mGlu8 (unknown origin) expressed in HEK293 cells coexpressing chimeric Gq/i protein assessed as increase in intracellular calcium accumulation to EC50 for mGlu4 (unknown origin) expressed in HEK293 cells coexpressing chimeric Gq/i protein assessed as increase in intracellular calcium accumulation; assay type: cell-based
Procedure, shortened: (§2)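 Ratio of mGlu8 EC50 to mGlu4 EC50, both from the same functional assay. Both receptors were co-expressed in HEK293 cells with chimeric G-protein and EAAT3 and read by 3H-IP accumulation or by Fluo-4 Ca2+ release.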

[3] = target: Metabotropic glutamate receptor 7 (Homo sapiens, UniProt Q14831); assay: Agonist activity at mGlu7 (unknown origin) expressed in HEK293 cells coexpressing chimeric Gq/i protein assessed as increase in intracellular calcium accumulation by Fluo-4 AM dye based fluorescence assay; assay type: functional, cell-based
Chain of Metabotropic glutamate receptor 7 (Q14831 whole entry): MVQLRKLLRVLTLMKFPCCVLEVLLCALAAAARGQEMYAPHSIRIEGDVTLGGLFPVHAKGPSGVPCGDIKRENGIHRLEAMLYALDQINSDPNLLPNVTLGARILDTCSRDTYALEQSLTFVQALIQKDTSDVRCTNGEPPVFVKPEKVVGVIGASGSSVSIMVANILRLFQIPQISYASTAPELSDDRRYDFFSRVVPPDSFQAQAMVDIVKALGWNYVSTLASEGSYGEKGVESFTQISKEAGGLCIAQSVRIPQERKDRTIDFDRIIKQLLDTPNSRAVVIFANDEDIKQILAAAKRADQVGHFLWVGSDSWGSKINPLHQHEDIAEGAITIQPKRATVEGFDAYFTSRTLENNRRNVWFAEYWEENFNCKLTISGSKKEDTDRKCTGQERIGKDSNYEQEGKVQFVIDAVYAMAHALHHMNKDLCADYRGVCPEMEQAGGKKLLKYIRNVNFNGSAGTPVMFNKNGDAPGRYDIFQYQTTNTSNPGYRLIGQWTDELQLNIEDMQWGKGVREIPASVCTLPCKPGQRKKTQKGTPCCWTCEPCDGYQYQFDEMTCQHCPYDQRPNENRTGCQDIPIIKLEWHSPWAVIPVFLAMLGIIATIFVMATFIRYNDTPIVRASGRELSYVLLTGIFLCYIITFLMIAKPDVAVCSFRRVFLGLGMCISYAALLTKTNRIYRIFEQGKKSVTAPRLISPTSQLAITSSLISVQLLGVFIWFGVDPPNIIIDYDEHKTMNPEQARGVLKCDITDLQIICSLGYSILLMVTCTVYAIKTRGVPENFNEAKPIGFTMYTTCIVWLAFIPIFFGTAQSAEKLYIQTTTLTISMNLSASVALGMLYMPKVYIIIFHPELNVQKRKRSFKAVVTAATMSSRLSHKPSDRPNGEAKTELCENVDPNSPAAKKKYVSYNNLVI

[4] = target: Metabotropic glutamate receptor 4 (Homo sapiens, UniProt Q14833); assay: Agonist activity at mGlu4 (unknown origin) expressed in HEK293 cells coexpressing chimeric Gq/i protein assessed as increase in intracellular calcium accumulation by Fluo-4 AM dye based fluorescence assay; assay type: functional, cell-based
Chain of Metabotropic glutamate receptor 4 (Q14833 whole entry): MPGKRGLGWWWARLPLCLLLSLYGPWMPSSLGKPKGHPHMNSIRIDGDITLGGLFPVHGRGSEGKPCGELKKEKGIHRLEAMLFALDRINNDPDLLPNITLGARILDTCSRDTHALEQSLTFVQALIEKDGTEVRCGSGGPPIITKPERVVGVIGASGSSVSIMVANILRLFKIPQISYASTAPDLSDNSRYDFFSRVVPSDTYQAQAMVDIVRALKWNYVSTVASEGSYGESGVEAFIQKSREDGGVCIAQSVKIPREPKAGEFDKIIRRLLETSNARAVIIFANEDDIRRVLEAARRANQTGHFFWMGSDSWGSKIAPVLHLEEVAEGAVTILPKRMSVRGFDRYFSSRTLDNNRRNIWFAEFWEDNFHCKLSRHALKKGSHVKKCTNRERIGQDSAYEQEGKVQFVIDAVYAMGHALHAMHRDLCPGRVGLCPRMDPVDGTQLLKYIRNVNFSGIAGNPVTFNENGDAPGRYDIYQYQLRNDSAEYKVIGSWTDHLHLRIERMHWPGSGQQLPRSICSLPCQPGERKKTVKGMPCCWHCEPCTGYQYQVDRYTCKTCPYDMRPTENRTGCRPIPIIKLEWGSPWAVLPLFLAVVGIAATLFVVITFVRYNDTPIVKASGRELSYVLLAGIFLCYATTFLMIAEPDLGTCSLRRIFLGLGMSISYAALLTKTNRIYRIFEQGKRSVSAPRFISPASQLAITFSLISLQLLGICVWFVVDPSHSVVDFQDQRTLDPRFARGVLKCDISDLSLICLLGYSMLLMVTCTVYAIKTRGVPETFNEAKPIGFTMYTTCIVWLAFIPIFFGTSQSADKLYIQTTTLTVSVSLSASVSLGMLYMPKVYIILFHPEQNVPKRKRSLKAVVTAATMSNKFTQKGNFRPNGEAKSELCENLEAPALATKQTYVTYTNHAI

[5] = target: Metabotropic glutamate receptor 6 (Homo sapiens, UniProt O15303); assay: Agonist activity at mGlu6 (unknown origin) expressed in HEK293 cells coexpressing chimeric Gq/i protein assessed as increase in intracellular calcium accumulation by Fluo-4 AM dye based fluorescence assay; assay type: functional, cell-based
Chain of Metabotropic glutamate receptor 6 (O15303 whole entry): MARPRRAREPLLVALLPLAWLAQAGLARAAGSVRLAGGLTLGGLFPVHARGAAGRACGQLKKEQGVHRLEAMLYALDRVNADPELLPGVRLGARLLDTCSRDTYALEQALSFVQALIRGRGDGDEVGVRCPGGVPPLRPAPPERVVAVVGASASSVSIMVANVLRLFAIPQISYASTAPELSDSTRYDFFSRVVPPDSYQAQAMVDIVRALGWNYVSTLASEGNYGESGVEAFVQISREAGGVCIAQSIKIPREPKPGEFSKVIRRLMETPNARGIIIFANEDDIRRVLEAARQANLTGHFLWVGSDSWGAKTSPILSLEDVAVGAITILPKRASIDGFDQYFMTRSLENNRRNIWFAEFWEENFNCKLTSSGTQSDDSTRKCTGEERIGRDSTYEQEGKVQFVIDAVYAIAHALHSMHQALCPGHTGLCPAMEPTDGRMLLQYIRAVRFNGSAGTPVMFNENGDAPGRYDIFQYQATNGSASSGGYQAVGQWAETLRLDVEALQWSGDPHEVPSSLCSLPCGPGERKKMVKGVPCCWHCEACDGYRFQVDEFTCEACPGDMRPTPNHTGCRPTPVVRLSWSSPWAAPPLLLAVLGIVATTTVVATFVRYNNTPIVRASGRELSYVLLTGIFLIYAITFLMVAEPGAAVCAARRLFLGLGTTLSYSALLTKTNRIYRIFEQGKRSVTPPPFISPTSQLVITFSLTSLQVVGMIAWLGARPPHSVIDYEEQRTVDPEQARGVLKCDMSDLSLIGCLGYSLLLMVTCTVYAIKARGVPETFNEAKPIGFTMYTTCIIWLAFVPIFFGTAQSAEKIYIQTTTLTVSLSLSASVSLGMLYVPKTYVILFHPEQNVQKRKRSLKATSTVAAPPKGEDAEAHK

Homo sapiens [6] = species on record: Homo sapiens; assay: as §1, with “[3H]inositol phosphate” for “increase in intracellular calcium”; assay type: cell-based; procedure, shortened: as §2
[7] = target: T1, Metabotropic glutamate receptor 8; assay: Agonist activity at mGlu8 (unknown origin) expressed in HEK293 cells coexpressing chimeric Gq/i protein assessed as [3H]inositol phosphate accumulation after 30 mins by scintillation and luminescence counting method; assay type: functional, cell-based
Procedure, shortened: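 Receptor transiently co-expressed in HEK293 cells (electroporation) with chimeric G-protein and glutamate transporter EAAT3. Cells labelled overnight with 3H-myoinositol, stimulated with agonist 30 min, lysed 1 h in cold 0.1 M formic acid. 3H-IP isolated on Dowex ion exchange and counted. IP expressed relative to IP plus membrane radioactivity. Points in triplicate; EC50 from Hill-equation fit.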

Row | SMILES | pEC50 [1] | pEC50 [3] | pEC50 [4] | pEC50 [5] | pEC50 [7] | Ratio EC50 (Homo sapiens [2]) | Ratio EC50 (Homo sapiens [6])
1 | N[C@@H](CCP(=O)(O)C(O)c1ccc(C(F)(F)F)o1)C(=O)O (some centres undefined) |  |  |  |  | 5.28 |  | 3.1
2 | N[C@@H](CCP(=O)(O)C(O)c1ccc([N+](=O)[O-])cc1[N+](=O)[O-])C(=O)O (some centres undefined) |  |  |  |  | 5.34 |  | 3.1
3 | N[C@@H](CCP(=O)(O)C(O)c1cc([N+](=O)[O-])cc([N+](=O)[O-])c1)C(=O)O (some centres undefined) |  |  |  |  | 5.18 |  | 4.5
4 | N[C@@H](CCP(=O)(O)C(O)c1cccc([N+](=O)[O-])c1)C(=O)O (mixture of isomers) |  |  |  |  |  | 2 | 2.8
5 | N[C@@H](CCP(=O)(O)C(O)c1c([N+](=O)[O-])cccc1[N+](=O)[O-])C(=O)O (some centres undefined) |  |  |  |  | 5.54 |  | 1.7
6 | N[C@@H](CCP(=O)(O)C(O)c1ccc(C(F)(F)F)cc1)C(=O)O (some centres undefined) |  |  |  |  | 4.47 |  | 2.3
7 | CCOc1cc([C@@H](O)P(=O)(O)CC[C@H](N)C(=O)O)cc([N+](=O)[O-])c1O | 4.66 |  | 5.29 |  |  | 4.4 | 
8 | NC(c1csc([N+](=O)[O-])c1)P(=O)(O)CC[C@H](N)C(=O)O (some centres undefined) |  |  |  |  | 5.74 |  | 2.2
9 | N[C@@H](CCP(=O)(O)C(O)c1coc(C(=O)O)c1)C(=O)O (some centres undefined) |  |  |  |  | 5.04 |  | 4.6
10 | COc1cc([C@H](O)P(=O)(O)CC[C@H](N)C(=O)O)cc([N+](=O)[O-])c1O | 4.59 | 4.00 | 5.36 | 5.62 |  |  | 
11 | CCOc1cc([C@H](O)P(=O)(O)CC[C@H](N)C(=O)O)cc([N+](=O)[O-])c1O | 5.19 |  | 5.19 |  |  | 1 | 
12 | N[C@@H](CCP(=O)(O)C(NCc1cccc2ccccc12)c1cccc([N+](=O)[O-])c1)C(=O)O (some centres undefined) | 4.45 |  | 5.10 |  |  | 4.3 | 
13 | COc1cc([C@@H](O)P(=O)(O)CC[C@H](N)C(=O)O)cc([N+](=O)[O-])c1O | 4.74 | 4.20 | 6.14 | 5.96 |  |  | 
14 | N[C@@H](CCP(=O)(O)C(O)c1ccc(OCC(=O)O)cc1)C(=O)O (some centres undefined) |  |  |  |  |  | 256 | 
15 | N[C@@H](CCP(=O)(O)C(O)c1cc([N+](=O)[O-])cc([N+](=O)[O-])c1O)C(=O)O (some centres undefined) |  |  |  |  | 5.35 |  | 1.9
16 | N[C@@H](CCP(=O)(O)C(O)c1c[nH]c2ncccc12)C(=O)O (some centres undefined) | 5.16 |  | 5.47 |  |  | 2 | 
17 | COc1cc(CP(=O)(O)CC[C@H](N)C(=O)O)cc([N+](=O)[O-])c1O | 4.55 |  | 4.72 |  |  | 1.5 | 
18 | N[C@@H](CCP(=O)(O)Cc1ccc(O)c([N+](=O)[O-])c1)C(=O)O | 3.56 | < 4.00 | 4.62 | < 4.00 |  | 11 | 
19 | N[C@@H](CCP(=O)(O)C(O)c1ccc(N2CCOCC2)c([N+](=O)[O-])c1)C(=O)O (some centres undefined) |  | < 4.00 |  | < 4.00 | < 4.00 |  | 
20 | N[C@@H](CCP(=O)(O)Cc1cccc(C(=O)O)c1)C(=O)O |  |  | < 4.00 |  | 3.29 |  | 2.4
21 | NC(c1cccc([N+](=O)[O-])c1)P(=O)(O)CC[C@H](N)C(=O)O (some centres undefined) |  |  |  |  |  |  | 4.1
22 | CCOc1cc(C(O)P(=O)(O)CC[C@H](N)C(=O)O)cc([N+](=O)[O-])c1O (mixture of isomers) | 4.70 |  |  |  |  | 2.4 | 

The next lines start with results.

Row | pEC50 [1] | pEC50 [3] | pEC50 [4] | pEC50 [5] | pEC50 [7] | SMILES | Ratio EC50 (Homo sapiens [2]) | Ratio EC50 (Homo sapiens [6])
23 | 5.90 | < 4.00 | 6.00 | 5.62 |  | N[C@@H](CCP(=O)(O)[C@H](O)c1cccc([N+](=O)[O-])c1)C(=O)O | 1.2 | 
24 | 4.40 | 3.53 | 5.35 | 4.16 |  | N[C@@H](CCP(=O)(O)[C@@H](O)c1ccc(O)c([N+](=O)[O-])c1)C(=O)O | 8.5 | 
25 | 5.42 |  | 5.46 |  | 5.57 | COc1ccc(C(O)P(=O)(O)CC[C@H](N)C(=O)O)cc1[N+](=O)[O-] (some centres undefined) | 1 | 1.7
26 |  | < 4.00 |  | 5.38 | 5.72 | N[C@@H](CCP(=O)(O)C(O)c1ccc([N+](=O)[O-])s1)C(=O)O (some centres undefined) |  | 3.9
27 | 5.66 | < 4.00 | 5.77 | 5.41 |  | COc1ccc([C@H](O)P(=O)(O)CC[C@H](N)C(=O)O)cc1[N+](=O)[O-] | 1.3 | 
28 | 4.60 |  | 5.11 |  |  | N[C@@H](CCP(=O)(O)C(O)c1ccc(O)cc1)C(=O)O (some centres undefined) | 3.2 | 
29 | 5.60 | < 4.00 | 5.70 | 5.35 |  | COc1ccc([C@@H](O)P(=O)(O)CC[C@H](N)C(=O)O)cc1[N+](=O)[O-] | 1.2 | 
30 | 4.46 | 4.41 | 5.62 | 6.12 |  | N[C@@H](CCP(=O)(O)[C@H](O)c1cc(F)c(O)c([N+](=O)[O-])c1)C(=O)O | 14 | 
31 | 5.31 | < 4.00 | 5.33 | 4.74 | 5.60 | N[C@@H](CCP(=O)(O)C(O)c1ccc(Cl)c([N+](=O)[O-])c1)C(=O)O (some centres undefined) | 1 | 1.2
32 | 5.14 |  | 5.36 |  |  | N[C@@H](CCP(=O)(O)C(NCCc1ccccc1)c1cccc([N+](=O)[O-])c1)C(=O)O (some centres undefined) | 1.6 | 
33 | < 4.00 | < 4.00 | 4.23 | < 4.00 |  | CS(=O)(=O)c1ccc(C(O)P(=O)(O)CC[C@H](N)C(=O)O)cc1 (some centres undefined) |  | 
34 | 4.21 |  | 5.19 | 4.64 |  | COc1ccc(C(O)P(=O)(O)CC[C@H](N)C(=O)O)cc1 (some centres undefined) | 9.3 | 
35 |  | < 4.00 |  | 5.49 |  | N[C@@H](CCP(=O)(O)Cc1cccc([N+](=O)[O-])c1)C(=O)O | 2.5 | 5.4
36 | 5.08 | 4.94 | 5.06 |  | 5.08 | Nc1ccc(C(O)P(=O)(O)CC[C@H](N)C(=O)O)cc1 (some centres undefined) | 0.9 | 0.9
37 | 5.89 | < 4.00 | 6.49 | 5.49 |  | N[C@@H](CCP(=O)(O)[C@@H](O)c1cccc([N+](=O)[O-])c1)C(=O)O |  | 
38 | 4.09 |  | 4.38 |  |  | N[C@@H](CCP(=O)(O)C(O)c1ccnc(O)c1)C(=O)O (some centres undefined) | 1.9 | 

Row | pEC50 [1] | pEC50 [3] | pEC50 [4] | pEC50 [5] | pEC50 [7] | SMILES | Ratio EC50 (Homo sapiens [2]) | Ratio EC50 (Homo sapiens [6])
39 | 4.77 | 4.27 | 5.01 | 4.99 |  | N[C@@H](CCP(=O)(O)[C@@H](O)c1cc(F)c(O)c([N+](=O)[O-])c1)C(=O)O | 1.8 | 
40 |  |  |  |  | 4.70 | N[C@@H](CCP(=O)(O)C(O)c1ccc([N+](=O)[O-])c(O)c1)C(=O)O (some centres undefined) |  | 8.7
41 | 4.64 |  | 4.60 |  |  | CCCCCCNC(c1cccc([N+](=O)[O-])c1)P(=O)(O)CC[C@H](N)C(=O)O (some centres undefined) | 0.9 | 
42 | 4.77 |  | 4.48 |  |  | N[C@@H](CCP(=O)(O)C(O)c1ccc(O)nc1)C(=O)O (some centres undefined) | 0.5 | 
43 | 4.14 |  | 5.82 |  |  | N[C@@H](CCP(=O)(O)C(O)c1ccc(O)c([N+](=O)[O-])c1)C(=O)O (some centres undefined) | 48 | 18
44 |  | < 4.00 |  | 5.54 | 6.01 | N[C@@H](CCP(=O)(O)C(O)c1ccc([N+](=O)[O-])c(C(F)(F)F)c1)C(=O)O (some centres undefined) |  | 2.4
45 | 4.63 | 4.29 | 5.71 | 5.97 |  | N[C@@H](CCP(=O)(O)C(O)c1cc(F)c(O)c([N+](=O)[O-])c1)C(=O)O (some centres undefined) | 12 | 
46 | 4.58 |  | 4.55 |  |  | N[C@@H](CCP(=O)(O)C(O)c1ccncc1)C(=O)O (some centres undefined) | 1 | 
47 | 4.40 |  | 4.80 |  |  | N[C@@H](CCP(=O)(O)C(O)c1ccc(O)c(C(=O)O)c1)C(=O)O (some centres undefined) | 2.5 | 
48 |  |  |  |  | 4.67 | N[C@@H](CCP(=O)(O)C(O)c1cccc([N+](=O)[O-])c1O)C(=O)O (some centres undefined) |  | 0.92
49 | 4.42 |  | 5.21 |  |  | CCCCCCCCNC(c1cccc([N+](=O)[O-])c1)P(=O)(O)CC[C@H](N)C(=O)O (some centres undefined) | 6.3 | 
50 | 4.53 |  | 4.60 |  |  | N[C@@H](CCP(=O)(O)C(NCc1ccccc1)c1cccc([N+](=O)[O-])c1)C(=O)O (some centres undefined) | 1.2 | 
51 |  |  |  |  | 3.66 | N#Cc1cccc(C(O)P(=O)(O)CC[C@H](N)C(=O)O)c1 (some centres undefined) |  | 5.3
52 |  |  |  |  | 5.38 | N[C@@H](CCP(=O)(O)C(O)c1cc([N+](=O)[O-])ccc1O)C(=O)O (some centres undefined) |  | 4.6
53 | 4.50 | 4.21 | 6.30 | 5.44 |  | N[C@@H](CCP(=O)(O)[C@H](O)c1ccc(O)c([N+](=O)[O-])c1)C(=O)O | 61 | 
54 |  |  |  |  | 4.85 | CC(=O)c1ccc(C(O)P(=O)(O)CC[C@H](N)C(=O)O)cc1 (some centres undefined) |  | 1.8
